In series [1] the test system is MRC5. Description: Antiviral activity in plaque reduction assay was determined against varicella zoster virus (VZV) in MRC-5 cells. The series is classed as functional, cell-based. Particulars: Homo sapiens. On the technique in general: Plaques are areas of infected cells; plaque reduction assays count them against a control.
Series [2] has as its system Mus musculus. Description: Concentration of BRL 44385 in blood was determined in female BALB/c mice at 15 min a after of dosing of […]. Particulars: in vivo, 0.25 h. Format: ADME, organism-based. The gist of the method:
(§1)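 Female Balb/c mice (20 g), fasted 18 h, given a single 0.2 mmol/kg oral gavage dose in 0.1 mL 1% (carboxymethyl)cellulose. Blood drawn by cardiac puncture with heparinised syringes at 15, 60 and 180 min. Equal volumes from three mice pooled per time point. Samples deproteinised with 16% trichloroacetic acid, neutralised with NaHCO3, mixed with 0.4 M NH4OAc (pH 6.0), and analysed by HPLC.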

The test system of series [3] is Mus musculus. Description: Concentration of BRL 44385 in blood was determined in female BALB/c mice at 60 min a after of dosing of […]. The series is classed as ADME, organism-based. As to conditions: in vivo, 1 h. The gist of the method: as §1
Series [4] has as its system Vero. The series is described as follows: Antiviral activity in plaque reduction assay was determined against herpes simplex virus type 1 (HSV-1) in Vero cells. The series is classed as functional, cell-based. Particulars: Chlorocebus sabaeus. An outline of the steps:
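Vero monolayers infected with about 50 PFU HSV-1. Compound at various concentrations, present throughout incubation. Stocks 10 mg/mL in Me2SO, diluted in culture medium. Plaques counted when clearly visible, usually 3 days.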

Series [5] relates to MRC5. The series is described as follows: Antiviral activity in plaque reduction assay was determined against herpes simplex virus type 2 (HSV-2) in MRC-5 cells. The series is classed as functional, cell-based. Particulars: Homo sapiens. An outline of the steps:
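HSV-2 at about 50 PFU infected onto MRC-5 monolayers. Compound at various concentrations, present throughout incubation. Stocks 10 mg/mL in Me2SO, diluted in culture medium. Plaques counted when clearly visible, usually 1 day.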

The test system of series [6] is Mus musculus. Description: Concentration of BRL 44385 in blood was determined in female BALB/c mice at 60 min after dosing of […]. The series is classed as ADME, organism-based. As to conditions: in vivo, 1 h. An outline of the steps:
as §1

The structures appear in SMILES notation. Some results are limits rather than exact numbers.

For orientation: IC50 means the point on the concentration scale where inhibition reaches its midpoint. Lower therefore signals inhibition by little substance. As for `Nc1nc(O)c2ncn(OCC(CO)CO)c2n1`, the half-maximal inhibitory concentration (IC50) in series [1] came to 11 µM; in series [4], 5.9 µM; in series [5], 5.9 µM. The concentration in series [2] and in series [3] was 2 µM throughout.
On to `CCC(=O)OCC(COC(=O)CC)COn1cnc2cnc(N)nc21`, for which the concentration in series [2] was determined as 49 µM; in series [3], 12 µM.
In the same order, the values of `CCOc1nc(N)nc2c1ncn2OCCCO` are 6 µM and < 2 µM.
On to `Nc1nc(O)c2ncn(OCCCOC(=O)c3ccccc3)c2n1`, for which the results for the IC50 in series [1], in series [4] and in series [5] were > 300 µM, 8.5 µM and 6.4 µM, respectively. In addition, the concentration in series [2] and in series [3] was < 2 µM each time.
`Nc1nc(O)c2ncn(OCC3COP(=O)(O)OC3)c2n1` (stereo not drawn): the concentration for half-maximal inhibition (IC50) in series [1] is 186 µM; in series [4] it was 180 µM; in series [5] it was 180 µM.
Regarding `CCCCCC(=O)OCCCOn1cnc2c(O)nc(N)nc21`, the half-maximal inhibitory concentration (IC50) in series [1] is 7.4 µM; in series [4], 2.1 µM; in series [5], 0.22 µM. Besides, the concentration in series [2] was determined as 8 µM; in series [3] it was 3 µM.
As to `Nc1nc2c(ncn2COCCO)c(=O)[nH]1` [ACYCLOVIR], the IC50 in series [4] stood at 6.7 µM; in series [5], 2.5 µM.
As for `Nc1nc(N)c2ncn(OCC(CO)CO)c2n1`, the concentration in series [2] and in series [3] was < 2 µM throughout.
For the compound `CCOc1nc(N)nc2c1ncn2OCC(CO)CO`, the concentration stood at 37 µM in series [2] and 15 µM in series [3].
For the compound `CCCCCC(=O)OCCCOn1cnc2cnc(N)nc21`, the results for the concentration in series [2] and in series [3] were 66 µM and 4 µM, respectively.
`CC(=O)OCCCOn1cnc2c(O)nc(N)nc21`: the IC50 in series [1] is 45 µM; in series [4], 16 µM; in series [5], 4.1 µM. Moreover, the concentration in series [2] was 3 µM; in series [3], 5 µM.
In the case of `CC(C)Oc1nc(N)nc2c1ncn2OCC(CO)CO`, the concentration in series [2] came to 29 µM; in series [3], 26 µM.
On the same counts, the results for `CC(=O)OCCCOn1cnc2cnc(N)nc21` are 45 µM and 3 µM.
Take `Nc1nc(O)c2ncn(OCCCO)c2n1`: the IC50 in series [1] is 4.4 µM; in series [4], 2.1 µM; in series [5], 0.71 µM. For the same compound, the concentration in series [2] came to 8 µM; in series [3], 5 µM.
For the compound `Nc1nc(Cl)c2ncn(OCC(CO)CO)c2n1`, the concentration in series [2] stood at 11 µM; in series [3], 5 µM.
As for `Nc1ncc2ncn(OCC(COC(=O)c3ccccc3)COC(=O)c3ccccc3)c2n1`, the concentration in series [2] was 14 µM; in series [6], 9 µM.
Consider `Nc1ncc2ncn(OCC(CO)CO)c2n1`, for which the concentration in series [2] is 31 µM; in series [3] it was 16 µM.
As for `CC(=O)OCC(COC(C)=O)COn1cnc2cnc(N)nc21`, the concentration was 53 µM in series [2] and 10 µM in series [3].
With `Nc1ncc2ncn(OCCCOC(=O)c3ccccc3)c2n1`, the figures for the concentration in series [2] and in series [3] were 46 µM and 4 µM, respectively.
As for `COc1nc(N)nc2c1ncn2OCC(CO)CO`, the concentration in series [2] was 7 µM; in series [3], 8 µM.
On the same counts, the results for `Nc1ncc2ncn(OCCCO)c2n1` are 43 µM and 3 µM.

Values taken from ChEMBL document CHEMBL1124932, “Synthesis and antiviral activity of 9-alkoxypurines. 1. 9-(3-Hydroxypropoxy)- and 9-[3-hydroxymethyl)propoxy]purines” (J Med Chem, 1990).
